Results on four molecules are retold here after ChEMBL document CHEMBL4373733, “Reinvestigating the synthesis and efficacy of small benzimidazole derivatives as presequence protease enhancers” (Eur J Med Chem, 2019).

Activity calls are given as the source filed them. The rule behind the calls is not given here.

Data set [1] has as its target T1, Presequence protease, mitochondrial (Homo sapiens) (UniProt Q5JRX3).
T1 sequence (whole entry): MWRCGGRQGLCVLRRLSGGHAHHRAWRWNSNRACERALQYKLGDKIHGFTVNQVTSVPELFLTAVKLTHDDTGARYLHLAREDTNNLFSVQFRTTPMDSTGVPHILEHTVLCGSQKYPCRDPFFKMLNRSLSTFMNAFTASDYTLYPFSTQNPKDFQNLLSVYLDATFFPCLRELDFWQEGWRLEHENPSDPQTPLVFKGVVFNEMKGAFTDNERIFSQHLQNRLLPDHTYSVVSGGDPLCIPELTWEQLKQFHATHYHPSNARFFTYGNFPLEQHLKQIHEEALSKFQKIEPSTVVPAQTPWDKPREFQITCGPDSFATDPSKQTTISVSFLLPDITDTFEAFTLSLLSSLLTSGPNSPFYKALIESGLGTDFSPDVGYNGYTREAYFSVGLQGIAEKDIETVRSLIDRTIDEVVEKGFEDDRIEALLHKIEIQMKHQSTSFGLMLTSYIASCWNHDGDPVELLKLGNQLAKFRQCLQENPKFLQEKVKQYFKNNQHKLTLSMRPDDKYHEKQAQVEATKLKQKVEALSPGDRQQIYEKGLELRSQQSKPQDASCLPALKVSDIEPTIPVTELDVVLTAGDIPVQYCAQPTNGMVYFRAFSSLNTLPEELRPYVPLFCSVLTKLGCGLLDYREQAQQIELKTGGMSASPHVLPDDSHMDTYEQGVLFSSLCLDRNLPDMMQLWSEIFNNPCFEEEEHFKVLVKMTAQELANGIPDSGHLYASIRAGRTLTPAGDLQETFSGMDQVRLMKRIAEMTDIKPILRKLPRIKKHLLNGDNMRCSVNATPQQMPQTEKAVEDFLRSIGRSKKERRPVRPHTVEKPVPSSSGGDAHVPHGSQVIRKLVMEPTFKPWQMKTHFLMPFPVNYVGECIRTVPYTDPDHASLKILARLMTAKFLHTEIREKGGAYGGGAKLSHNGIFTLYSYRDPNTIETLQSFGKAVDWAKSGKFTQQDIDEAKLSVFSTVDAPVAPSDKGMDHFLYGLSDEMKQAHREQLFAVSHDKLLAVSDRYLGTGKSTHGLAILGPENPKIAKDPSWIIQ
Kind of data set: Agonist activity at recombinant human N-terminal His6-tagged PreP expressed in Escherichia coli expression system assessed as increase in degradation of substrate V at 0.0001 to 10 uM measured every 30 sec for 10 mins by fluorometry. In short, it runs like this:
(§1)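 hPreP expressed in E. coli at 25 °C (300μM IPTG, 16 h), purified by Ni-NTA, Source Q and Superdex 200, stored at −80 °C. Reaction: 0.1 μg (or 1 μg) hPreP in 20 mM HEPES pH 8.0, 10 mM MgCl₂, with substrate V (0.1 or 1.4 μg), 200 or 250 μl, room temperature (24–26 °C) or 37 °C. Fluorescence ex 320/em 405 nm. Degradation rate averaged over four independent experiments, mean ± SD.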

Substrate in data set [2]: O=[N+]([O-])c1ccc2nc(-c3cc(Br)ccc3O)n(Cc3cc(Br)ccc3O)c2c1
Description: Agonist activity at recombinant human N-terminal His6-tagged PreP expressed in Escherichia coli expression system assessed as increase in degradation of substrate V by measuring catalytic rate at 10 uM measured every 30 sec for 10 mins by fluorometry (reference value: 1.4 +/- 0.1 /min). In short, it runs like this: as §1

Substrate in data set [3]: O=[N+]([O-])c1ccc2nc(-c3cc(Br)ccc3O)n(Cc3cc(Br)ccc3O)c2c1
Kind of data set: (§2) Agonist activity at recombinant human N-terminal His6-tagged PreP expressed in Escherichia coli expression system assessed as increase in degradation of substrate V by measuring catalytic rate at 1 uM measured every 30 sec for 10 mins by fluorometry (reference value: 1.4 +/- 0.1 /min). In short, it runs like this: as §1

Substrate in data set [4]: Nc1ccc([N+](=O)[O-])cc1/N=C/c1cc(Br)ccc1O
Described as §2. In short, it runs like this: as §1

Substrate in data set [5]: O=[N+]([O-])c1ccc2nc(-c3cc(Br)ccc3O)n(Cc3cc(Br)ccc3O)c2c1
Description: (§3) Agonist activity at recombinant human N-terminal His6-tagged PreP expressed in Escherichia coli expression system assessed as increase in degradation of substrate V by measuring catalytic rate at 0.01 uM measured every 30 sec for 10 mins by fluorometry (reference value: 1.4 +/- 0.1 /min). In short, it runs like this:
as §1

Substrate in data set [6]: Nc1ccc([N+](=O)[O-])cc1/N=C/c1cc(Br)ccc1O
Described as §3. In short, it runs like this: as §1

Substrate in data set [7]: O=[N+]([O-])c1ccc2nc(-c3cc(Br)ccc3O)n(Cc3cc(Br)ccc3O)c2c1
Description: (§4) Agonist activity at recombinant human N-terminal His6-tagged PreP expressed in Escherichia coli expression system assessed as increase in degradation of substrate V by measuring catalytic rate at 0.1 uM measured every 30 sec for 10 mins by fluorometry (reference value: 1.4 +/- 0.1 /min). In short, it runs like this:
as §1

Substrate in data set [8]: Nc1ccc([N+](=O)[O-])cc1/N=C/c1cc(Br)ccc1O
Described as §4. In short, it runs like this: as §1

The target of data set [9] is Presequence protease, mitochondrial (Homo sapiens) (UniProt Q5JRX3). Kind of data set: Agonist activity at recombinant human N-terminal His6-tagged PreP expressed in Escherichia coli expression system assessed as increase in degradation of substrate V by measuring catalytic rate at 10 uM measured every 30 sec for 10 mins by fluorometry (reference value: 1.4 +/- 0.1 /min).

Regarding `Nc1ccc([N+](=O)[O-])cc1/N=C/c1cc(Br)ccc1O`, in data set [1], the outcome was inactive.
The same measure, in the same setting: as for `O=[N+]([O-])c1ccc2nc(-c3cc(Br)ccc3O)n(Cc3cc(Br)ccc3O)c2c1`, the entry is “inactive”; as for `O=[N+]([O-])c1ccc2[nH]c(-c3cc(Br)ccc3O)nc2c1`, “inactive”.

B1: Presequence protease, mitochondrial (Homo sapiens), Q5JRX3 (protein)
chain: T1 sequence (whole entry)
Turning to B1, the kcat in [2] amounted to 0.0233 s⁻¹; in data set [3] it was 0.0217 s⁻¹; in data set [4] it was 0.0217 s⁻¹; in data set [5] it was 0.0183 s⁻¹; in data set [6] it was 0.0233 s⁻¹; in [7], 0.02 s⁻¹. Further, the figures for the kcat in data set [8] and in data set [9] were 0.02 s⁻¹ and 0.0217 s⁻¹, respectively.
